Holding throughout (assay type): functional
For assay [1], the species on record is Homo sapiens. The experiment in a line: Relative ex vivo induction of IL1-beta in human whole blood stimulated with 10 ug/mL. In short, it runs like this: (§1)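 Human whole blood was stimulated with sample, and cell-associated TNF-α and IL-1β were measured by sandwich ELISA. Relative induction below 0.05 was scored as not detected.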
For assay [2], the species on record is Homo sapiens. The assay can be described thus: Relative ex vivo induction of TNF-alpha in human whole blood stimulated with 10 ug/mL. The essentials:
as §1

The next assay is filed under the species Oryctolagus cuniculus. The experiment in a line: Minimum pyrogenic dose was determined for Febrile response in a standard 3-rabbit USP pyrogen test by injecting compound in the marginal ear vein. In short, it runs like this: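 Test article dissolved in EtOH, then diluted with D5W to the desired concentrations just before injection. The minimal pyrogenic dose is the dose at which the summed temperature rise over the three rabbits reaches at least 1.2 °C.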

The species entered for the next assay is Mus musculus. The experiment in a line: Half-maximal response in vitro using peritoneal exudate cells from Propionibacterium acnes-primed mice. The following applies: read-out: ED50 (the source's name).

Each structure is given as a SMILES string. ≈ marks a conversion by molar mass, not a printed value.

Consider `CCCCCCCCCCC[C@H](CC(=O)N[C@H](CO[C@@H]1OC(CO)[C@H](OP(=O)(O)O)C(OC(=O)C[C@@H](CCCCCCCCCCC)OC(=O)CCCCCCCCC)[C@@H]1NC(=O)C[C@@H](CCCCCCCCCCC)OC(=O)CCCCCCCCC)C(=O)O)OC(=O)CCCCCCCCC` (stereo partly specified), for which the figures for the Cytokine induction in the assay filed under Homo sapiens [1] and in the assay filed under Homo sapiens [2] were 0.6 and 1.5, respectively. The same molecule gave a Dose in the assay filed under Oryctolagus cuniculus of less than 0.0025 mg/kg. Further, in the assay filed under Mus musculus, the EC50 was determined as 0.0003 µg/mL (≈ 0.000202 µM).

`CCCCCCCCCCC[C@H](CC(=O)NC(CO[C@@H]1OC(CO)[C@H](OP(=O)(O)O)C(OC(=O)C[C@@H](CCCCCCCCCCC)OC(=O)CCCCC)[C@@H]1NC(=O)C[C@@H](CCCCCCCCCCC)OC(=O)CCCCC)C(N)=O)OC(=O)CCCCC` (stereo partly specified): the Dose in the assay filed under Oryctolagus cuniculus was greater than 0.01 mg/kg. In addition, the EC50 in the assay listed under Mus musculus is greater than 10 µg/mL.

As to `CCCCCCCCCCCCCC(=O)O[C@H](CCCCCCCCCCC)CC(=O)NC(CO[C@@H]1OC(CO)[C@H](OP(=O)(O)O)C(OC(=O)C[C@@H](CCCCCCCCCCC)OC(=O)CCCCCCCCCCCCC)[C@@H]1NC(=O)C[C@@H](CCCCCCCCCCC)OC(=O)CCCCCCCCCCCCC)C(=O)OC` (stereo partly specified), the Cytokine induction in the assay listed under Homo sapiens [1] and in the assay listed under Homo sapiens [2] was 1.1 in each case. Besides, the Dose in the assay listed under Oryctolagus cuniculus turned out to be 0.01 mg/kg. Besides, the EC50 in the assay filed under Mus musculus was 0.067 µg/mL (≈ 0.0401 µM).

Consider `CCCCCCCCCCC[C@H](CC(=O)NCCO[C@@H]1OC(CO)[C@H](OP(=O)(O)O)C(OC(=O)C[C@@H](CCCCCCCCCCC)OC(=O)CCCCC)[C@@H]1NC(=O)C[C@@H](CCCCCCCCCCC)OC(=O)CCCCC)OC(=O)CCCCC` (stereo partly specified), for which the Dose in the assay filed under Oryctolagus cuniculus came out at 0.01 mg/kg. Besides, the EC50 in the assay filed under Mus musculus is greater than 10 µg/mL.

As to `CCCCCCCCCCCC(=O)O[C@H](CCCCCCCCCCC)CC(=O)NC(CO[C@@H]1OC(CO)[C@H](OP(=O)(O)O)C(OC(=O)C[C@@H](CCCCCCCCCCC)OC(=O)CCCCCCCCCCC)[C@@H]1NC(=O)C[C@@H](CCCCCCCCCCC)OC(=O)CCCCCCCCCCC)C(=O)O` (stereo partly specified), the Cytokine induction in the assay filed under Homo sapiens [1] was found to be 2; in the assay filed under Homo sapiens [2], 3.6. For the same molecule, the Dose in the assay filed under Oryctolagus cuniculus was less than 0.0025 mg/kg. Also, in the assay filed under Mus musculus, the EC50 is 0.0009 µg/mL (≈ 0.000572 µM).

In the case of `CCCCCCCCCCCCCC(=O)O[C@H](CCCCCCCCCCC)CC(=O)NC(CO[C@@H]1OC(CO)[C@H](OP(=O)(O)O)C(OC(=O)C[C@@H](CCCCCCCCCCC)OC(=O)CCCCCCCCCCCCC)[C@@H]1NC(=O)C[C@@H](CCCCCCCCCCC)OC(=O)CCCCCCCCCCCCC)C(N)=O` (stereo partly specified), the Cytokine induction worked out at 0.9 in the assay listed under Homo sapiens [1] and 1.1 in the assay listed under Homo sapiens [2]. Besides, in the assay listed under Oryctolagus cuniculus, the Dose stood at 0.01 mg/kg. The EC50 in the assay filed under Mus musculus was 0.02 µg/mL (≈ 0.0121 µM).

In the assay filed under Oryctolagus cuniculus, `CCCCCCCCCCCCCC(=O)O[C@H](CCCCCCCCCCC)CC(=O)NCCCCCCCCO[C@@H]1OC(CO)[C@H](OP(=O)(O)O)C(OC(=O)C[C@@H](CCCCCCCCCCC)OC(=O)CCCCCCCCCCCCC)[C@@H]1NC(=O)C[C@@H](CCCCCCCCCCC)OC(=O)CCCCCCCCCCCCC` (stereo partly specified) had a Dose greater than 0.01 mg/kg. Further, in the assay filed under Mus musculus, the EC50 is greater than 10 µg/mL.

Regarding `CCCCCCCCCCC[C@H](CC(=O)NC(CO[C@@H]1OC(CO)[C@H](OP(=O)(O)O)C(OC(=O)C[C@@H](CCCCCCCCCCC)OC(=O)CCCCCCC)[C@@H]1NC(=O)C[C@@H](CCCCCCCCCCC)OC(=O)CCCCCCC)C(=O)O)OC(=O)CCCCCCC` (stereo partly specified), in the assay listed under Oryctolagus cuniculus, the Dose was less than 0.0025 mg/kg. In addition, in the assay filed under Mus musculus, the EC50 turned out to be 0.033 µg/mL (≈ 0.0235 µM).

`CCCCCCCCCCCCCC(=O)O[C@H](CCCCCCCCCCC)CC(=O)NCCCCCCO[C@@H]1OC(CO)[C@H](OP(=O)(O)O)C(OC(=O)C[C@@H](CCCCCCCCCCC)OC(=O)CCCCCCCCCCCCC)[C@@H]1NC(=O)C[C@@H](CCCCCCCCCCC)OC(=O)CCCCCCCCCCCCC` (stereo partly specified): the Dose in the assay listed under Oryctolagus cuniculus was greater than 0.01 mg/kg. Moreover, the EC50 in the assay listed under Mus musculus came to 0.16 µg/mL (≈ 0.0959 µM).

Source of the values: ChEMBL document CHEMBL1131828, “Synthesis and biological evaluation of a new class of vaccine adjuvants: aminoalkyl glucosaminide 4-phosphates (AGPs)” (1999).
